Results pooled from the literature.
Lines come from different studies, so protocols differ.
Matrix: plasma

| Compound | host | route | dose | setting | quantity | result |
| --- | --- | --- | --- | --- | --- | --- |
| COc1ccc(F)cc1C(=O)NCc1ccc(-c2nn([C@@H](C)C(F)(F)F)c(N)c2C(N)=O)cc1 | human | oral | 200 mg | single dose, fasted | AUC(0-inf) | 90200 ng·h/mL |
| CC(C)n1c(C2CCNCC2)nc2c([N+](=O)[O-])c(Br)c(Br)cc21 | human | oral | 150 mg | patients | AUC(0-t) | 2880 ng·h/mL |
| CC(=O)N(C)[C@H]1CCN(C(=O)c2cnc3c(c2)C[C@](C)(c2ccc(F)cc2)N3)C1 | male human | oral | 30 mg | multiple doses, once daily | AUC(0-inf) | 3.99 µM·h |
| COc1ccc2c(c1)CN(C(=O)CCN1CCC(Cc3ccccc3)CC1)CC[S@@+]2[O-] | male human | intravenous | 0.6 mg/kg | healthy volunteers | AUC(0-inf) | 3240 ng·h/mL |
| C=CC(=O)NC1CCN(c2ncc3ncnc(Nc4ccc(Oc5ccc6c(c5)ncn6C)c(C)c4)c3n2)CC1 | male human | intravenous | 100 µg | single dose, healthy volunteers | AUC(0-inf) | 0.00269 µM·h |
| CC(C)c1nc(N(C)S(C)(=O)=O)nc(-c2ccc(F)cc2)c1/C=C/[C@@H](O)C[C@@H](O)CC(=O)O | human | oral | 10 mg | single dose, healthy volunteers | AUC(0-inf) | 36.7 ng·h/mL |
| COc1ccc(-c2c(Nc3ccccn3)[nH]c3c(C4=CCCCC4)c(-c4ccccc4)nn3c2=O)cc1 | human | oral | 200 mg once daily | multiple doses, steady state, patients | AUC(0-t) | 108000 ng·h/mL |
| O=C(COc1ccc(Cl)cc1)NC12CC(c3nnc([C@H]4C[C@@H](OC(F)(F)F)C4)o3)(C1)C2 | human | oral | 145 mg | multiple doses, once daily, steady state, healthy volunteers | AUC | 141 µM·h |
| CC(C)c1nc(N(C)S(C)(=O)=O)nc(-c2ccc(F)cc2)c1/C=C/[C@@H](O)C[C@@H](O)CC(=O)O | human | oral | 10 mg |  | AUC | 60.3 ng·h/mL |
| OC[C@H]1O[C@@H](c2cc(Cc3ccc(C4CC4)cc3)c(Cl)c3c2CCO3)[C@H](O)[C@@H](O)[C@@H]1O | human | oral | 0.3 mg | single dose, fasted | AUC(0-inf) | 33.3 ng·h/mL |
